Sampled rows, rich in hits. Any-hit rate of the full collection: about 2.6%.
SENP7 block = blocks the human protease SENP7. Q9BQF6. recombinant SENP7, Z-RLRGG-aminoluciferin luminescence, 40 min. inhibition, % at 5 µM. 330,000 compounds, 1.5% hits;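 active = inhibition above about 50% at the single test dose, limit read from the data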
SENP8 block-1 = blocks the human protease SENP8 | 330,000 compounds, 1.2% hits | inhibition, % at 10 µM | purified SENP8, Z-RLRGG-aminoluciferin cleavage, luminescence | Q96LD8; in the data active = inhibition above about 50%
Target sequence (Q96LD8 whole entry, looked up): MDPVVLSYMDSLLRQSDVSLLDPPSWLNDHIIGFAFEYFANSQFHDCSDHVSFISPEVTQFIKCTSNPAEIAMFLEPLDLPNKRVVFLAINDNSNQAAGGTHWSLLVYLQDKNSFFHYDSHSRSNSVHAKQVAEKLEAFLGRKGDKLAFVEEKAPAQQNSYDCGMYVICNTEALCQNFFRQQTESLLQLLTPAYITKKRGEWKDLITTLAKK
SENP8 block-2 = inhibitors of human SENP8 protease. Q96LD8. recombinant SENP8, Nedd8 substrate fluorescence. inhibition, % at 20 µM. 360,000 compounds, 0.64% hits. AID 602440; in the data active = inhibition mostly above about 40%, no sharp cut-off; inactive = mostly below about 27%
SENP6 inh = inhibitors of human SENP6 protease; Q9GZR1; Recombinant SENP6 catalytic domain, aminoluciferin luminescence; inhibition, % at 10 µM; 330,000 compounds, 1.8% hits; AID 2599;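 active = inhibition above about 50% at the single tested dose, limit read from the data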
Platelet DG rel = modulates dense granule release in human platelets; inhibition, %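 (compounds screened at 7.5 µM in platelet-rich plasma)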; 300,000 compounds, 0.22% hits; human platelet-rich plasma, SFLLRN dense granule ATP release, luminescence;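 active = mean replicate score, as percent of positive control, at or above 50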
SENP1 FRET inh = SENP1 (human) catalytic domain inhibition; Q9P0U3; recombinant SENP1 catalytic domain, CyPet-SUMO1-YPet FRET cleavage; inhibition, % at 10 µM; 360,000 compounds, 0.21% hits;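 active = inhibition at least 30% at 10 µM, raw YFP signal under a set limit, fluorescence ratio 0.5 to 1.5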
Target sequence (Q9P0U3 419-644 limits assumed): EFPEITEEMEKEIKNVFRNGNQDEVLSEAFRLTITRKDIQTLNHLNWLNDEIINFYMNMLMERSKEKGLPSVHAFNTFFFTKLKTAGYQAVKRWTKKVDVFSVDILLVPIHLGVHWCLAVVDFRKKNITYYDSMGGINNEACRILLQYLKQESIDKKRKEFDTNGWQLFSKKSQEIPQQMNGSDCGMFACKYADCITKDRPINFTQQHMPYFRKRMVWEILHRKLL
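Material – human SENP1 catalytic domain · Input – SENP1 enzyme, 20 pM final · Compound dosing – single concentration of 10 µM compound, 0.5% DMSO final · Timing – enzyme reaction for 50 min at room temperature, dark · Measured by – FRET fluorescence in CFP and YFP emission channels · Control set – no-enzyme wells low, DMSO-plus-enzyme wells high control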
SENP8 conf = human SENP8 inhibition, confirmed. shares compounds with SENP7 block. Recombinant SENP8, Z-RLRGG-aminoluciferin luminescence, 60 min. inhibition, % at 12.5 µM. 6,200 compounds, 40% hits. AID 488912;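 active = mean inhibition across replicates above about 50%, limit read from the data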
SENP6 confirm = human SENP6 inhibition, confirmed | 6,200 compounds, 58% hits | inhibition, % at 12.5 µM | shares compounds with SENP7 block | AID 488915 | recombinant SENP6, Z-RLRGG-aminoluciferin luminescence
SENP7 confirm = confirmation of human SENP7 protease inhibitors | shares compounds with SENP7 block | recombinant SENP7, Z-RLRGG-aminoluciferin luminescence, 40 min | inhibition, % at 12.5 µM | 6,200 compounds, 69% hits
Casp3 select = selectivity test for SENP inhibitors: human caspase-3 inhibition | shares compounds with SENP7 block | purified caspase-3, Z-DEVD-aminoluciferin luminescence, 60 min | inhibition, % at 12.5 µM | 6,200 compounds, 60% hits | AID 488918;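 active = mean inhibition above about 50%, limit read from the data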
Target sequence (P42574 28-227 limits assumed): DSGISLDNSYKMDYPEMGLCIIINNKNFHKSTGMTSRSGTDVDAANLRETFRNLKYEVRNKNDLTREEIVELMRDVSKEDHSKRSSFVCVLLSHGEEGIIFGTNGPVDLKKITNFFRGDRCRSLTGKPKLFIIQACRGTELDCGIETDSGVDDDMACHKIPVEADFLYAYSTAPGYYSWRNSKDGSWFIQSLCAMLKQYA
SENP luc ctr = counter-screen for SENP inhibitors: luminescence interference; inhibition, % at 12.5 µM; 6,200 compounds, 39% hits; shares compounds with SENP7 block; Pre-incubated SENP8/Z-RLRGG-aminoluciferin, luciferase luminescence interference;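 active = mean inhibition above about 50% when retested at one dose, limit read from the data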
A number is an active result.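 The calls were made as follows, unless noted: active = mean inhibition above about 50% in the one-dose retest (limit read from the data); inactive = the rest.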

Cc1ccc2occ(/C=C/C(=O)O)c(=O)c2c1 was read as SENP7 block inactive, SENP8 block-1 inactive, SENP8 block-2 inactive, SENP6 inh 74.1, Platelet DG rel inactive, SENP1 FRET inh inactive, SENP8 conf 64.3, SENP6 confirm 58.3, SENP7 confirm 86.1, Casp3 select 58.5 and SENP luc ctr 60.6.
Screening O=C(Nc1nc(OCC(F)(F)F)cnc1/C=C\c1ccccc1)c1ccccc1 returned SENP8 block-2 inactive and SENP1 FRET inh inactive.
COc1ccc([C@H]2CC(=O)C[C@@H](CCn3cc(C)nn3)O2)cc1 was read as SENP8 block-2 inactive and SENP1 FRET inh inactive.
For O=S(=O)(c1ccccc1Cl)N1CCC(Cc2ccccc2)CC1 the results were SENP7 block inactive, SENP8 block-1 inactive, SENP8 block-2 inactive, SENP6 inh inactive, Platelet DG rel inactive and SENP1 FRET inh inactive.
Screening CN1C(=O)NC(=O)C1c1ccccc1 (stereo not given) returned SENP8 block-2 inactive and SENP1 FRET inh inactive.
For CSc1nsc(N/N=C/c2ccc3c(c2)OCO3)c1C#N the results were SENP7 block 52.8, SENP8 block-1 inactive, SENP8 block-2 inactive, SENP6 inh inactive, Platelet DG rel inactive, SENP1 FRET inh inactive, SENP8 conf inactive, SENP6 confirm inactive, SENP7 confirm inactive, Casp3 select inactive and SENP luc ctr inactive.
`O=C(NCCc1ccccc1)C(NS(=O)(=O)c1cccc2nsnc12)c1ccccc1` (stereo not given) gave SENP7 block inactive, SENP8 block-1 inactive, SENP8 block-2 inactive, SENP6 inh inactive, Platelet DG rel inactive and SENP1 FRET inh inactive.
Screening CCc1sc(C(=O)Nc2ncccc2O)cc1C returned SENP7 block 65.8, SENP8 block-1 inactive, SENP8 block-2 inactive, SENP6 inh 69.1, Platelet DG rel inactive, SENP1 FRET inh inactive, SENP8 conf 62.0, SENP6 confirm 59.1, SENP7 confirm 86.8, Casp3 select 82.6 and SENP luc ctr 64.3.
For COc1ccc(N2C(=O)N[C@@H](Cc3ccccc3)C2=O)cc1OC the results were SENP7 block inactive, SENP8 block-1 inactive, SENP8 block-2 inactive, SENP6 inh inactive, Platelet DG rel inactive and SENP1 FRET inh inactive.
For Cc1ncsc1C(=O)Nc1nc2c(s1)CCCC2 the results were SENP7 block 99, SENP8 block-1 92, SENP8 block-2 inactive, SENP6 inh 96, Platelet DG rel 61, SENP1 FRET inh inactive, SENP8 conf 52, SENP6 confirm 98, SENP7 confirm 103, Casp3 select 98 and SENP luc ctr 53.
`c1ccc(-c2ccc(-c3ccccn3)s2)nc1` gave SENP7 block 84.4, SENP8 block-1 76.2, SENP8 block-2 inactive, SENP6 inh 83.3, Platelet DG rel inactive, SENP1 FRET inh inactive, SENP8 conf 75.3, SENP6 confirm 81.0, SENP7 confirm 96.7, Casp3 select 86.2 and SENP luc ctr inactive.
Screening Cc1ccc(-c2cnc3cc(C)nn3c2)cc1 returned SENP7 block 75, SENP8 block-1 inactive, SENP8 block-2 inactive, SENP6 inh 58, Platelet DG rel inactive, SENP1 FRET inh inactive, SENP8 conf 51, SENP6 confirm 61, SENP7 confirm 83, Casp3 select 72 and SENP luc ctr inactive.
For COc1ccc(CCNC(=O)c2ccc(=O)[nH]c2)cc1OC the results were SENP7 block inactive, SENP8 block-1 inactive, SENP8 block-2 inactive, SENP6 inh inactive, Platelet DG rel inactive and SENP1 FRET inh inactive.
COc1ccccc1N(CC(=O)Nc1ccc(Br)cc1F)S(=O)(=O)c1cccs1 was read as SENP7 block inactive, SENP8 block-1 inactive, SENP8 block-2 inactive, SENP6 inh inactive and SENP1 FRET inh inactive.
`Cn1c(=O)c2cc(NC(=O)Nc3cccnc3)ccc2n1-c1ccc(C(C)(C)C)cc1` gave SENP8 block-2 inactive and SENP1 FRET inh inactive.
For O=c1c2ccccc2nnn1-c1ccccc1[N+](=O)[O-] the results were SENP8 block-2 inactive and SENP1 FRET inh inactive.
CC1(C(=O)NS(=O)(=O)c2ccccc2Cl)CCN1C(=O)Cc1cc(F)ccc1F (stereo not given) was read as SENP8 block-2 inactive and SENP1 FRET inh inactive.
Screening O=c1c(Cl)c(N2CCCCC2)cnn1-c1nc2ccccc2[nH]1 returned SENP7 block 97, SENP8 block-1 89, SENP8 block-2 inactive, SENP6 inh 97, Platelet DG rel inactive, SENP1 FRET inh inactive, SENP8 conf 96, SENP6 confirm 96, SENP7 confirm 102, Casp3 select 98 and SENP luc ctr inactive.
`CCc1cccc(NC(=O)COC(=O)c2c(C)nn(-c3ccccc3)c2C)c1` gave SENP8 block-2 inactive and SENP1 FRET inh inactive.
CSc1ccc(/C=C/c2ccc3cccc(O)c3n2)cc1 was read as SENP7 block inactive, SENP8 block-1 inactive, SENP8 block-2 inactive, SENP6 inh 66, Platelet DG rel inactive, SENP1 FRET inh inactive, SENP8 conf 65, SENP6 confirm 90, SENP7 confirm 100, Casp3 select 91 and SENP luc ctr 53.
Cc1cccc2[nH]c(CCNC(=O)C3CCC(=O)N(CCc4cccc(F)c4)C3)nc12 (stereo not given) was read as SENP7 block inactive, SENP8 block-1 inactive, SENP8 block-2 inactive, SENP6 inh inactive, Platelet DG rel inactive and SENP1 FRET inh inactive.
COc1cc2sc3cc(NCCCN4CCOCC4)ccc3c(=O)c2cc1OC was read as SENP7 block 75, SENP8 block-1 inactive, SENP8 block-2 inactive, SENP6 inh 69, SENP1 FRET inh inactive, SENP8 conf inactive, SENP6 confirm inactive, SENP7 confirm inactive, Casp3 select inactive and SENP luc ctr inactive.
